Activity calls are given as the source filed them. The rule behind the calls is not given here.
Columns and labels:
[1] = Drug uptake in human SK-OV-3 cells assessed as intracellular accumulation at 10 uM incubated for 24 hrs spectrophotometric analysis; type: ADME, cell-based; conditions: sk-ov-3, 24 h
In short: (§1)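 Cells (3 × 10^6 per 75 cm² flask) grown 48 h, then exposed 24 h to BODIPY at 10 µM. Cells trypsinized and lysed in 0.1 M NaOH/1% SDS (5 × 10^6 cells/mL). Absorbance read at λmax; intracellular amount taken from a calibration curve prepared in SDS-lysed cells. 3–5 independent experiments.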

SK-OV-3 [2] = test: Induction of cell cycle arrest in human SK-OV-3 cells assessed as cell cycle distribution at antiproliferative IC50 preincubated for 24 hrs followed by irradiated with green LED for 2 hrs then incubated in dark for 24 hrs in drug free medium by PI staining based flow cytometric analysis; type: functional
In short: (§2)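 DNA content measured by PI flow cytometry (575 nm) in linear mode to give cell-cycle phase distribution. Untreated controls; 3 independent experiments.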

SK-OV-3 [3] = test: Antiproliferative activity against human SK-OV-3 cells assessed as reduction in cell viability preincubated for 24 hrs followed by irradiated with green LED for 2 hrs then incubated in dark for 24 hrs in drug free medium by MTT assay; type: functional, cell-based; conditions: SK-OV-3, light or radiation study
In short: (§3)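 HCT116 and SKOV3 grown in DMEM, MCF7 in RPMI1640, all with 10% FBS. Cells attached 24 h, then exposed 24 h to BODIPY (0.1–200 nM) at 37 °C. Medium replaced by PBS and cells irradiated 2 h with green LED, then held 24 h in the dark in drug-free medium. MTT (2 mg/mL) added for 3 h; DMSO-dissolved formazan read by absorbance. IC50 from dose-response curves; 3–5 independent experiments.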

[4] = Drug uptake in human MCF7 cells assessed as intracellular accumulation at 10 uM incubated for 24 hrs spectrophotometric analysis; type: ADME, cell-based; conditions: mcf7, 24 h; in short: as §1
MCF7 [5] = test: Antiproliferative activity against human MCF7 cells assessed as reduction in cell viability preincubated for 24 hrs followed by irradiated with green LED for 2 hrs then incubated in dark for 24 hrs in drug free medium by MTT assay; type: functional, cell-based; conditions: MCF7, light or radiation study; in short: as §3
MCF7 [6] = test: Induction of apoptosis in human MCF7 cells assessed as increase in necrotic cells at antiproliferative IC50 preincubated for 24 hrs followed by irradiated with green LED for 2 hrs then incubated in dark for 24 hrs in drug free medium by PI staining based flow cytometric analysis; type: functional, cell-based
In short: (§4)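 PI-stained cells analyzed by flow cytometry (575 nm); apoptotic fraction taken from the sub-G1 peak in log-mode histograms. Untreated controls; 3–5 independent experiments.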

SK-OV-3 [7] = test: Induction of apoptosis in human SK-OV-3 cells assessed as increase in apoptotic cells at antiproliferative IC50 preincubated for 24 hrs followed by irradiated with green LED for 2 hrs then incubated in dark for 24 hrs in drug free medium by PI staining based flow cytometric analysis; type: functional, cell-based; in short: as §4
SK-OV-3 [8] = test: (§5) Antimigratory activity against human SK-OV-3 cells assessed as open scratch wound at 2.5 nM preincubated for 24 hrs followed by irradiated with green LED for 2 hrs then incubated in dark for 24 hrs in drug free medium by scratch wound healing based microscopic analysis (reference value: 8.68 +/- 0.58%); type: functional
SK-OV-3 [9] = test: Induction of apoptosis in human SK-OV-3 cells assessed as increase in necrotic cells at antiproliferative IC50 preincubated for 24 hrs followed by irradiated with green LED for 2 hrs then incubated in dark for 24 hrs in drug free medium by PI staining based flow cytometric analysis; type: functional, cell-based; in short: as §4
SK-OV-3 [10] = test: Induction of ROS generation in human SK-OV-3 cells at antiproliferative IC50 preincubated for 24 hrs followed by irradiated with green LED for 2 hrs measured at the end of irradiation in drug free medium by DCFH-DA dye based flow cytometry relative to control
SK-OV-3 [11] = test: Antimigratory activity against human SK-OV-3 cells assessed as open scratch wound at 0.75 nM incubated for 24 hrs by scratch wound healing based microscopic analysis; type: functional, cell-based
MCF7 [12] = test: Induction of ROS generation in human MCF7 cells at antiproliferative IC50 preincubated for 24 hrs followed by irradiated with green LED for 2 hrs then incubated in dark for 24 hrs in drug free medium by DCFH-DA dye based flow cytometry relative to control; type: functional, cell-based
HCT-116 [13] = test: Induction of apoptosis in human HCT116 cells assessed as increase in apoptotic incubated for 24 hrs by PI staining based flow cytometric analysis; type: functional, cell-based
HCT-116 [14] = test: Antiproliferative activity against human HCT116 cells assessed as reduction in cell viability preincubated for 24 hrs followed by irradiated with green LED for 2 hrs then incubated in dark for 24 hrs in drug free medium by MTT assay; type: functional, cell-based; conditions: HCT-116, light or radiation study; in short: as §3
SK-OV-3 [15] = test: Antimigratory activity against human SK-OV-3 cells assessed as open scratch wound at 2.5 nM preincubated for 24 hrs followed by irradiated with green LED for 2 hrs measured immediately in drug free medium by scratch wound healing based microscopic analysis (Rvb 38.27 +/- 3.02%); type: functional
SK-OV-3 [16] = test: Induction of cell cycle arrest in human SK-OV-3 cells assessed as cell cycle distribution at antiproliferative IC50 incubated for 24 hrs by PI staining based flow cytometric analysis; type: functional
MCF7 [17] = test: Induction of cell cycle arrest in human MCF7 cells assessed as accumulation at G1 phase at antiproliferative IC50 preincubated for 24 hrs followed by irradiated with green LED for 2 hrs then incubated in dark for 24 hrs in drug free medium by PI staining based flow cytometric analysis; type: functional; in short: as §2
[18] = Drug uptake in human HCT116 cells assessed as intracellular accumulation at 10 uM incubated for 24 hrs spectrophotometric analysis; type: ADME, cell-based; conditions: hct-116, 24 h; in short: as §1
MCF7 [19] = test: Induction of cell cycle arrest in human MCF7 cells assessed as cell cycle distribution at antiproliferative IC50 incubated for 24 hrs by PI staining based flow cytometric analysis; type: functional
HCT-116 [20] = test: Induction of cell cycle arrest in human HCT116 cells assessed as cell cycle distribution at antiproliferative IC50 preincubated for 24 hrs followed by irradiated with green LED for 2 hrs then incubated in dark for 24 hrs in drug free medium by PI staining based flow cytometric analysis; type: functional; in short: as §2
MCF7 [21] = test: Induction of apoptosis in human MCF7 cells assessed as increase in apoptotic incubated for 24 hrs by PI staining based flow cytometric analysis; type: functional, cell-based
MCF7 [22] = test: Induction of cell cycle arrest in human MCF7 cells assessed as cell cycle distribution at antiproliferative IC50 preincubated for 24 hrs followed by irradiated with green LED for 2 hrs then incubated in dark for 24 hrs in drug free medium by PI staining based flow cytometric analysis; type: functional; in short: as §2
HCT-116 [23] = test: Induction of ROS generation in human HCT116 cells at antiproliferative IC50 preincubated for 24 hrs followed by irradiated with green LED for 2 hrs then incubated in dark for 24 hrs in drug free medium by DCFH-DA dye based flow cytometry relative to control; type: functional, cell-based
SK-OV-3 [24] = test: Induction of apoptosis in human SK-OV-3 cells assessed as increase in apoptotic incubated for 24 hrs by PI staining based flow cytometric analysis; type: functional, cell-based
HCT-116 [25] = test: Induction of cell cycle arrest in human HCT116 cells assessed as cell cycle distribution at antiproliferative IC50 incubated for 24 hrs by PI staining based flow cytometric analysis; type: functional
HCT-116 [26] = test: Induction of cell cycle arrest in human HCT116 cells assessed as accumulation at G1 phase at antiproliferative IC50 preincubated for 24 hrs followed by irradiated with green LED for 2 hrs then incubated in dark for 24 hrs in drug free medium by PI staining based flow cytometric analysis; type: functional; in short: as §2
SK-OV-3 [27] = test: Antimigratory activity against human SK-OV-3 cells assessed as open scratch wound at 2.5 nM incubated for 24 hrs by scratch wound healing based microscopic analysis; type: functional, cell-based
MCF7 [28] = test: Induction of apoptosis in human MCF7 cells assessed as increase in apoptotic cells at antiproliferative IC50 preincubated for 24 hrs followed by irradiated with green LED for 2 hrs then incubated in dark for 24 hrs in drug free medium by PI staining based flow cytometric analysis; type: functional, cell-based; in short: as §4
SK-OV-3 [29] = test: as §5, with “0.75” for “2.5”; type: functional
SK-OV-3 [30] = test: Antimigratory activity against human SK-OV-3 cells assessed as open scratch wound at 0.75 nM preincubated for 24 hrs followed by irradiated with green LED for 2 hrs measured immediately in drug free medium by scratch wound healing based microscopic analysis (Rvb 38.27 +/- 3.02%); type: functional
SK-OV-3 [31] = test: Induction of cell cycle arrest in human SK-OV-3 cells assessed as accumulation at G1 phase at antiproliferative IC50 preincubated for 24 hrs followed by irradiated with green LED for 2 hrs then incubated in dark for 24 hrs in drug free medium by PI staining based flow cytometric analysis; type: functional; in short: as §2

Compound | Drug uptake [1] | Activity (SK-OV-3 [2]) | IC50 (SK-OV-3 [3]) [nM] | Drug uptake [4] | IC50 (MCF7 [5]) [nM] | Activity (MCF7 [6]) | Activity (SK-OV-3 [7]) | Activity (SK-OV-3 [9]) | Activity (SK-OV-3 [10]) | Activity (SK-OV-3 [11]) | Activity (MCF7 [12]) | Activity (HCT-116 [13]) | IC50 (HCT-116 [14]) [nM] | Activity (SK-OV-3 [16]) | Activity (MCF7 [17]) | Drug uptake [18] | Activity (MCF7 [19]) | Activity (HCT-116 [20]) | Activity (MCF7 [21]) | Activity (MCF7 [22]) | further results
CC1=C(I)C(C)=[N+]2C1=C(c1ccc(OCCCCCCCCBr)cc1)c1c(C)c(I)c(C)n1[B-]2(F)F | Active | inactive | 15.6 | Active | 23.1 | Active | Active | Active | Active | inactive | inactive | inactive | 11.7 | inactive | inactive | Active | inactive | inactive | inactive | inactive | Activity (SK-OV-3 [8]): 13.53%; Activity (SK-OV-3 [15]): 37.71%; Activity (HCT-116 [23]): inactive; Activity (SK-OV-3 [24]): inactive; Activity (HCT-116 [25]): inactive; Activity (HCT-116 [26]): inactive; Activity (SK-OV-3 [27]): inactive; Activity (MCF7 [28]): Active
CC1=C(I)C(C)=[N+]2C1=C(c1ccc(OCCCCBr)cc1)c1c(C)c(I)c(C)n1[B-]2(F)F | Active | inactive | 3.56 | Active | 6.88 | Active | Active | Active | Active | inactive | inactive | inactive | 2 | inactive | inactive | Active | inactive | inactive | inactive | inactive | Activity (SK-OV-3 [29]): 24.81%; Activity (SK-OV-3 [30]): 35.19%; Activity (HCT-116 [23]): inactive; Activity (SK-OV-3 [24]): inactive; Activity (HCT-116 [25]): inactive; Activity (HCT-116 [26]): inactive; Activity (SK-OV-3 [27]): inactive; Activity (SK-OV-3 [31]): inactive; Activity (MCF7 [28]): Active

— ChEMBL document CHEMBL4665858, “New BODIPYs for photodynamic therapy (PDT): Synthesis and activity on human cancer cell lines” (Bioorg Med Chem, 2020)
